Compound activity as filed in PubChem.
CAL PDZ FP-1: inhibitors of human CAL PDZ peptide binding; 0.02% of 330,000 active; inhibition, % at 20 µM; Q9HD26; purified CAL PDZ, TMR-peptide fluorescence polarization, 1 h; AID 504414;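 active = highest replicate inhibition of at least 40%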
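material = purified tagged CAL PDZ domain construct (CerCALP) | buffer or medium = sodium phosphate/NaCl buffer pH 7.4 with TCEP, IgG, Thesit | reagent = TMR-labelled reporter peptide T*-PRC34 bound in PDZ groove | incubation = 1 h room-temperature incubation prior to read | measured by = fluorescence polarization (mP) | evaluation = percent inhibition from loss of millipolarization | control set = unlabelled peptide and DMSO controls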
CAL PDZ FP-2: inhibitors of human CAL PDZ peptide binding | Q9HD26 | purified CAL PDZ, TMR-peptide fluorescence polarization, 1 h | inhibition, % at 24.9 µM | 0.92% of 300,000 active | AID 602252;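 active = mean inhibition of at least 30% with at least half of replicates also reaching 30%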
ARNT-TACC3 inh: ARNT/TACC3 interaction disruption; inhibition, % at 9.99 µM; AID 623870; 0.66% of 390,000 active; AlphaScreen His-ARNT PAS-B/GST-TACC3 binding, luminescence; TACC3 fragment carries E629A point mutation;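 active = mean inhibition of replicates at least 50% and at least half of replicates each reaching 50%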
CaV13 FRET inh: Primary screen for inhibitors of IQ motif and Ca2+-dependent inactivation inhibitor domain binding in CACNA1D, Förster resonance energy transfer in living cells, …; HEK cells, CFP/YFP FRET ICDI-IQ, plate reader, 10 min; percent FRET-ratio fall versus neutral wells; inhibition, % at 12.3 µM; 0.098% of 340,000 active; AID 743397;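 active = mean replicate inhibition of at least 30% and at least 1% of replicates passing that level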
ARNT Alpha ctr-1: interferes with AlphaScreen signal, flagging false ARNT-TACC3 hits; shares compounds with ARNT-TACC3 inh; His-ARNT PASB-GST AlphaScreen artifact counter-screen, luminescence; AC50, µM (series often up to 68 µM); 50% of 1,200 active; AID 651705;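 active = every separate test run was called active for a drop in luminescence, with AC50 within twice the top valid dose, actives reach about 71 µM in these data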
ARNT Alpha ctr-2: counter-screen for ARNT-TACC3 inhibitors: AlphaScreen artifacts | shares compounds with ARNT-TACC3 inh | Dual-tagged His-ARNT PASB-GST AlphaScreen artifact counter-screen | AC50, µM | 70% of 45 active | AID 720564;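 active = luminescence drop, with half-maximal potency fitted within twice the sample's top valid dose, cut at about 70 µM in these data; inactive = the rest, including signal moving the wrong way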
Hits are given with their value; 0 = inactive; - = no result given; + = active, no number. Shown are actives, neighbours in structure and some others; about 1.2% of the full set was active somewhere.

SMILES	CAL PDZ FP-1	CAL PDZ FP-2	ARNT-TACC3 inh	CaV13 FRET inh	ARNT Alpha ctr-1	others
CC1=NN(c2ccccc2C)C(=O)C1	0	0	+	0	0
C=CCn1c(Cc2csc(N)n2)nnc1SCC(=O)Nc1ccc(C(=O)OCC)cc1	0	0	61	0	0
Cc1ccc2c(c1)N(C(=O)CCC(=O)NCCN1CCOCC1)CC(C)O2 (stereo not drawn)	0	0	0	0	-
Cc1cccc(Oc2nc(-c3ccccn3)nc3ccccc23)c1	0	0	65	0	0
O=C(CN1C(=O)C2CCCCC2C1=O)Nc1nc(-c2ccccn2)cs1 (stereo not drawn)	0	0	74.5	0	51.5µM
O=C(c1cc(-c2ccccc2)on1)N1CCN(c2ccncc2)CC1	-	-	-	-	0
COc1ccc(CCNC(=O)CSc2nnc3ccc(-c4ccccn4)nn23)cc1	0	0	48	0	68µM
C[C@H](CO)N1C[C@H](C)[C@@H](CN(C)C(=O)C2CC2)Oc2cc(C#Cc3ccncc3)ccc2S1(=O)=O	-	-	0	-	-
O=[N+]([O-])c1cc(Cl)cc(/C=N\Nc2ccccn2)c1O	0	0	56.0	0	25.4µM
CCC(=O)N1[C@@H]2Cn3c(cccc3=O)[C@H]1[C@@H](C(=O)N1CCCCC1)[C@@H]2CO	-	-	0	-	-
CC1CCN(S(=O)(=O)c2ccc(C(=O)Nc3nnc(-c4ccco4)o3)cc2)CC1	0	-	0	0	-	ARNT Alpha ctr-2=0
O=C(Nc1nc2ccccc2s1)c1cc(-c2ccccc2)on1	-	-	-	-	0
NS(=O)(=O)c1ccc(CNC(=O)/C=C/c2cccc(Cl)c2)cc1	0	0	0	0	-
O=C(Nc1ncc(-c2ccccc2)o1)c1cc(-c2ccccc2)on1	-	-	-	-	0
Cc1ccc2ccc3cccnc3c2n1	-	0	74	0	51µM
C[C@@H]1CCCCO[C@H](CN(C)C(=O)CCC(F)(F)F)[C@H](C)CN([C@@H](C)CO)C(=O)c2cc(NC(=O)NC3CCCCC3)ccc2O1	-	-	0	-	-
COc1ccc(NC(=O)Nc2ccc3c(c2)C(=O)N([C@H](C)CO)C[C@@H](C)[C@@H](CN(C)C(=O)CCC(F)(F)F)OCCCC[C@H](C)O3)cc1	-	-	+	-	0
CSc1ccc(-c2nnc(NC(=O)c3ccc(S(=O)(=O)N4CCC(C)CC4)cc3)o2)cc1	-	-	-	-	-	ARNT Alpha ctr-2=59
COc1ccc(/C=N/Nc2nncn2N)cc1Br	0	0	55	0	0
CO[C@@H]1CN(C)C(=O)c2cc(NC(=O)C3CC3)ccc2OC[C@H](C)N(CC2CCOCC2)C[C@H]1C	-	-	0	-	-
CC(C)NC(=O)Nc1cccc2c1O[C@H](CN(C)C(=O)Nc1ccc(C(F)(F)F)cc1)[C@@H](C)CN([C@@H](C)CO)C2=O	-	-	+	-	0
COc1ccc(Br)cc1CNc1ccc(O)cc1	0	0	14	0	53µM
COC(=O)c1ccc2[nH]c3c(c2c1)CC(C)CC3 (stereo not drawn)	0	0	20.7	0	0
C[C@@H]1CCCCO[C@H](CN(C)S(=O)(=O)c2ccc(Cl)cc2)[C@@H](C)CN([C@H](C)CO)C(=O)c2cc(NC(=O)CCC(F)(F)F)ccc2O1	-	-	0	-	-
C[C@@H]1CN([C@@H](C)CO)C(=O)Cc2cc(NS(=O)(=O)c3cn(C)cn3)ccc2O[C@H]1CN(C)CC1CCCCC1	-	-	0	-	-
SMILES	CAL PDZ FP-1	CAL PDZ FP-2	ARNT-TACC3 inh	CaV13 FRET inh	ARNT Alpha ctr-1	others
COc1ccc(CN2C[C@H](O)COC[C@H]3O[C@H](CC(=O)NCc4ccccc4Cl)CC[C@@H]32)cc1	-	-	0	-	-
COc1ccccc1CNCc1cc(Br)ccc1OC	-	0	0	0	-
Cc1ccc2c(c1)c(N=Nc1ccc([N+](=O)[O-])cc1)c(O)n2C	0	0	0	0	-
O=C(Cn1cnc([N+](=O)[O-])n1)N/N=C/c1cccc2ccccc12	0	0	-	0	-
CN1CCN(S(=O)(=O)c2cccc(C(=O)Nc3sccc3C(N)=O)c2)CC1	0	0	45.8	0	44.3µM
CC(C)c1ccc(O)c(NC(=O)c2ncn[nH]2)c1	0	0	31	0	0
CCOc1cccc(/C=N/NC(=O)c2cc(-c3cccn3C)n[nH]2)c1O	-	0	51	0	0
CC(C)(C)S(=O)(=O)c1cnc(-c2ccc(Cl)cc2)nc1N	0	0	0	0	-
COc1ccc(-c2[nH]ncc2/C=N\NC(=O)c2cccs2)cc1OC	0	0	51	-	0
CCn1c(=S)[nH]c2sc3c(c2c1=O)CCCC3	0	-	0	0	-
OCC1CCN(Cc2ccc(O)c3ncccc23)CC1	-	-	-	-	0.41µM
c1ccc(-c2cnc(Nc3nc(-c4ccccn4)nnc3-c3ccccc3)s2)cc1	-	-	-	-	2.6µM
c1ccc(-c2cnc(-c3ccccn3)nn2)cc1	0	0	65	0	32µM
CO[C@@H]1CN(C)C(=O)c2ccc(NC(=O)c3ccccn3)cc2OC[C@@H](C)N(C(=O)C2CC2)C[C@H]1C	-	-	57	-	32µM
Cc1ccc2[nH]c3c(c2c1)CCCC3NCCO (stereo not drawn)	0	-	43	0	0
O=C(c1ccncc1)N1CC[C@H]2[C@H](CO)Nc3ccc(-c4ccccc4)cc3[C@H]21	-	-	0	-	-
C/C(=N\NC(=O)c1c[nH]c2ccccc12)c1ccc(C)o1	0	0	62.0	0	57.1µM
COc1cccc(CNCc2ccccn2)c1OC	0	0	61	0	0
O=C(Nc1nnc(-c2ccc(F)cc2)o1)c1ccc(S(=O)(=O)N2CCOCC2)cc1	0	0	0	-	-
CO[C@H]1CC[C@@H]2CCN(C)C(=O)C[C@@H](c3ccccc3)CN(C)C(=O)c3cccc(C#N)c3OC[C@@H]1O2	-	-	0	-	-
O=C(CN1C(=O)/C(=C\c2cccs2)SC1=S)Nc1cccc(C(=O)O)c1	0	0	57	0	0
CC(C)NC(=O)N(C)C[C@H]1OCCCC[C@H](C)Oc2ccc(NC(=O)Nc3ccccc3)cc2C(=O)N([C@H](C)CO)C[C@@H]1C	-	-	108	-	0
CCCC(=O)NC(c1ccc(N(C)C)cc1)c1ccc2cccnc2c1O (stereo not drawn)	0	-	60	0	18µM
Cc1cc(C(=O)Nc2cccc3c2O[C@H](CN(C)C(=O)Nc2ccc4c(c2)OCO4)[C@H](C)CN([C@H](C)CO)C3=O)n(C)n1	-	-	0	-	-
Cc1nnc(NC(=O)C2CCN(S(=O)(=O)c3cc([N+](=O)[O-])ccc3Cl)CC2)o1	0	0	52	0	0
SMILES	CAL PDZ FP-1	CAL PDZ FP-2	ARNT-TACC3 inh	CaV13 FRET inh	ARNT Alpha ctr-1	others
COc1cccc(/C=N/NC(=O)CNC(=O)c2ccc3c(c2)OCCO3)c1O	0	0	0	0	-
Cn1ccnc1-c1nc2ccccc2[nH]c1=O	0	0	71.4	0	0
O=C(NCCc1ccccc1)c1ccc(=O)[nH]c1	0	0	+	0	0
Cc1ccc(Nc2c(-c3ccccn3)nc3cccc(C)n23)cc1	0	0	56	0	20µM
C[C@@H]1CN([C@H](C)CO)C(=O)Cc2cc(NC(=O)CCC(F)(F)F)ccc2O[C@H]1CN(C)S(=O)(=O)c1ccc(F)cc1	-	-	0	-	-
CCOc1cc(CNCC(O)c2ccccc2)cc(Cl)c1OC (stereo not drawn)	0	0	-	0	-
COc1ccc(N(C(C)=O)c2nc3ccccc3[nH]2)cc1	0	0	53	0	0
